Converted amounts (≈) assume the structure as drawn.
Key:
[1] = test system: mAb 2G11G4; assay: indirect competitive ELISA; assay type: binding, mouse; settings: for Cross reactivity: (IC50 of dihydroartemisinin/IC50 of the other compound) × 100; for IC50: icELISA, mAb 2G11G4, coating antigen 9-O-succinyldihydroartemisinin-OVA
[2] = test system: mAb 2G11G4; assay: colloidal gold-based lateral flow immunoassay; assay type: binding, mouse; settings: for dipstick cross-reaction: drug concentration less than 100 ng/mL; for dipstick test line: standards at 100 ng/mL; for dipstick inhibition: standards at 500 ng/mL
Summary of the method: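 Anti-DHA mAb adsorbed onto 30 nm colloidal gold at pH 7.8, blocked with BSA, pelleted and resuspended in 0.01 M PBS pH 7.0. Gold-mAb was used at 30 μg/mL. Capture lines on nitrocellulose were 9-O-succinyl-DHA-BSA (1 mg/mL, test) and goat anti-mouse IgG (0.4 mg/mL, control), 5 mm apart. Aqueous DHA standards were 0–100 ng/mL. Indicator range is the lowest concentration at which the test line disappears visually.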

[3] = general statement, no reference given; cited from earlier work
[4] = test system: mAb 3D82G7; settings: cited from earlier work
[5] = test system: artemisinin antibody developed earlier; settings: cited from earlier work
[6] = buffer solution (pH=7.4); cited from earlier work
[7] = time course of DHA degradation in malaria culture, measured by icELISA; assay type: in vitro ADME, Plasmodium falciparum

Row | Structure (SMILES) | IC50 [1] [µg/mL] | Cross reactivity [1] [%] | dipstick cross-reaction [2] | dipstick test line [2] | dipstick inhibition [2] | other results
1 | CO[C@H]1O[C@@H]2O[C@@]3(C)CC[C@H]4[C@H](C)CC[C@@H]([C@H]1C)[C@@]24OO3 [Artemether] | >20 | <0.02 | did not cross-react | showed obvious color | no inhibition | water solubility [3]: poor water solubility
2 | C[C@@H]1CC[C@H]2[C@@H](C)C(=O)O[C@@H]3O[C@@]4(C)CC[C@@H]1[C@]32OO4 [Artemisinin] | 0.00222 (≈ 0.00786 µM) | 52.3 | did not cross-react | showed obvious color | different degrees of inhibition | water solubility [3]: poor water solubility
3 | C[C@H]1[C@H](OC(=O)CCC(=O)O)O[C@@H]2O[C@@]3(C)CC[C@H]4[C@H](C)CC[C@@H]1[C@@]24OO3 [Artesunate] | 0.0704 (≈ 0.183 µM) | 1.6 | did not cross-react | showed obvious color | different degrees of inhibition | cross-reactivity [4]: 460%; cross-reactivity [5]: 650%; Cross reactivity ([1]; listed as artesunate): low or no cross reactivity
4 | C[C@H]1[C@@H](O)O[C@@H]2O[C@@]3(C)CC[C@H]4[C@H](C)CC[C@@H]1[C@@]24OO3 [Dihydroartemisinin] | 0.00116 (≈ 0.00408 µM) | 100 | – | – | – | half-life [6]: 5.5 h; indicator range (lowest concentration at which the test line was not visible) ([2]; dipstick, serially diluted standard DHA): 50 to 100 ng/mL; working range (IC20 – IC80) ([1]; DHA concentration causing 20–80% inhibition of the signal): 0.00026 to 0.00487 µg/mL; half-life at 200 nM ([7]; Plasmodium falciparum): 3.64 ± 0.48 h; half-life at 200 nM ([7]; culture medium only (no cells)): 5.56 ± 0.87 h; DHA concentration after 12 h of incubation ([7]; parasite culture at 5% parasitemia, starting concentration 200 nM): < 4 nM; half-life at 200 nM ([7]; red blood cells in culture medium at 5% hematocrit): 4.55 ± 0.69 h

More lines, main results first:

Row | IC50 [1] [µg/mL] | Structure (SMILES) | Cross reactivity [1] [%] | dipstick cross-reaction [2] | dipstick test line [2] | dipstick inhibition [2] | other results
5 | >20 | CCN(CC)Cc1cc(Nc2ccnc3cc(Cl)ccc23)ccc1O [Amodiaquine] | <0.02 | – | – | – | –
6 | >20 | CCN(CC)CCCC(C)Nc1ccnc2cc(Cl)ccc12 (stereo not drawn) [Chloroquine] | – | – | – | – | –
7 | >20 | CCCCN(CCCC)CC(O)c1cc(Cl)cc2c1-c1ccc(Cl)cc1/C2=C/c1ccc(Cl)cc1 (stereo not drawn) [Lumefantrine] | <0.02 | – | – | – | –
8 | >20 | Clc1ccc2c(N3CCN(CCCN4CCN(c5ccnc6cc(Cl)ccc56)CC4)CC3)ccnc2c1 [Piperaquine] | <0.02 | – | – | – | –

From publication PMC6363535 (Journal of pharmaceutical and biomedical analysis, 2018)
